ChEMBL document CHEMBL1926577, “Novel 1,3,4-heterodiazole analogues: synthesis and in-vitro antitumor activity” (2012)

Assays:
Assay type in all cases: functional
CCRF-CEM = assay: Growth inhibition of human CCRF-CEM cells at 10 uM after 48 hrs by coulter counter method; settings: read-out: GI
In short: (§1)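 NCI 60-cell-line panel, single dose. Compound dissolved first in DMSO, then diluted in phosphate-buffered saline so that every final dilution held under 1% DMSO. Duplicate wells received cells at 6 × 10⁴ cells/ml. Controls held PBS/DMSO at the same dilution. Plates were incubated 48 h at 37 °C under 5% CO₂. Cells were then diluted 10-fold in saline and counted on a Coulter counter, with counts corrected for the dilution. Results are given as percent growth inhibition.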

HL-60(TB) = assay: Growth inhibition of human HL-60(TB) cells at 10 uM after 48 hrs by coulter counter method; settings: HL-60, 48 h, read-out: GI
In short: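 Single-dose screen on the NCI 60-line panel (leukemia subpanel). Compound is dissolved in DMSO and diluted in PBS, with final DMSO below 1%. Duplicate wells hold 6 × 10⁴ cells/ml at 37 °C, 5% CO₂, for 48 h. Cells are counted by Coulter counter after 10-fold saline dilution. Read-out is percent growth versus PBS/DMSO controls, expressed as % growth inhibition.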

K562 = assay: Growth inhibition of human K562 cells at 10 uM after 48 hrs by coulter counter method; settings: K562, 48 h, read-out: GI; in short: as §1
MOLT-4 = assay: Growth inhibition of human MOLT4 cells at 10 uM after 48 hrs by coulter counter method; settings: MOLT-4, 48 h, read-out: GI; in short: as §1
RPMI-8226 = assay: Growth inhibition of human RPMI8226 cells at 10 uM after 48 hrs by coulter counter method; settings: RPMI-8226, 48 h, read-out: GI; in short: as §1
SR = assay: Growth inhibition of human SR cells at 10 uM after 48 hrs by coulter counter method; settings: read-out: GI; in short: as §1
A549 = assay: Growth inhibition of human A549 cells at 10 uM after 48 hrs by coulter counter method; settings: A549, 48 h, read-out: GI; in short: as §1
EKVX = assay: Growth inhibition of human EKVX cells at 10 uM after 48 hrs by coulter counter method; settings: read-out: GI; in short: as §1
NCI-H226 = assay: Growth inhibition of human NCI-H226 cells at 10 uM after 48 hrs by coulter counter method; settings: NCI-H226, 48 h, read-out: GI; in short: as §1
NCI-H23 = assay: Growth inhibition of human NCI-H23 cells at 10 uM after 48 hrs by coulter counter method; settings: NCI-H23, 48 h, read-out: GI; in short: as §1
NCI-H322M = assay: Growth inhibition of human NCI-H322M cells at 10 uM after 48 hrs by coulter counter method; settings: read-out: GI; in short: as §1
NCI-H522 = assay: Growth inhibition of human NCI-H522 cells at 10 uM after 48 hrs by coulter counter method; settings: NCI-H522, 48 h, read-out: GI; in short: as §1
HCT-116 = assay: Growth inhibition of human HCT116 cells at 10 uM after 48 hrs by coulter counter method; settings: HCT-116, 48 h, read-out: GI; in short: as §1
HCT-15 = assay: Growth inhibition of human HCT15 cells at 10 uM after 48 hrs by coulter counter method; settings: HCT-15, 48 h, read-out: GI; in short: as §1
HT-29 = assay: Growth inhibition of human HT-29 cells at 10 uM after 48 hrs by coulter counter method; settings: HT-29, 48 h, read-out: GI; in short: as §1
KM12 = assay: Growth inhibition of human KM12 cells at 10 uM after 48 hrs by coulter counter method; settings: KM12, 48 h, read-out: GI; in short: as §1
SF-268 = assay: Growth inhibition of human SF268 cells at 10 uM after 48 hrs by coulter counter method; settings: SF-268, 48 h, read-out: GI; in short: as §1
SF-295 = assay: Growth inhibition of human SF295 cells at 10 uM after 48 hrs by coulter counter method; settings: SF-295, 48 h, read-out: GI; in short: as §1
SNB-19 = assay: Growth inhibition of human SNB19 cells at 10 uM after 48 hrs by coulter counter method; settings: SNB-19, 48 h, read-out: GI; in short: as §1
SNB-75 = assay: Growth inhibition of human SNB75 cells at 10 uM after 48 hrs by coulter counter method; settings: SNB-75, 48 h, read-out: GI; in short: as §1
U-251 = assay: Growth inhibition of human U251 cells at 10 uM after 48 hrs by coulter counter method; settings: U-251, 48 h, read-out: GI; in short: as §1
LOX IMVI = assay: Growth inhibition of human LOXIMVI cells at 10 uM after 48 hrs by coulter counter method; settings: read-out: GI; in short: as §1
Malme-3M = assay: Growth inhibition of human MALME-3M cells at 10 uM after 48 hrs by coulter counter method; settings: read-out: GI; in short: as §1
M14 = assay: Growth inhibition of human M14 cells at 10 uM after 48 hrs by coulter counter method; settings: M14, 48 h, read-out: GI; in short: as §1
MDA-MB-435 = assay: Growth inhibition of human MDA-MB-435 cells at 10 uM after 48 hrs by coulter counter method; settings: MDA-MB-435, 48 h, read-out: GI; in short: as §1
SK-MEL-2 = assay: Growth inhibition of human SK-MEL-2 cells at 10 uM after 48 hrs by coulter counter method; settings: SK-MEL-2, 48 h, read-out: GI; in short: as §1
SK-MEL-28 = assay: Growth inhibition of human SK-MEL-28 cells at 10 uM after 48 hrs by coulter counter method; settings: SK-MEL-28, 48 h, read-out: GI; in short: as §1
SK-MEL-5 = assay: Growth inhibition of human SK-MEL-5 cells at 10 uM after 48 hrs by coulter counter method; settings: SK-MEL-5, 48 h, read-out: GI; in short: as §1
UACC-257 = assay: Growth inhibition of human UACC257 cells at 10 uM after 48 hrs by coulter counter method; settings: UACC-257, 48 h, read-out: GI; in short: as §1
UACC-62 = assay: Growth inhibition of human UACC62 cells at 10 uM after 48 hrs by coulter counter method; settings: UACC-62, 48 h, read-out: GI; in short: as §1
IGROV-1 = assay: Growth inhibition of human IGROV1 cells at 10 uM after 48 hrs by coulter counter method; settings: IGROV-1, 48 h, read-out: GI; in short: as §1
OVCAR-8 = assay: Growth inhibition of human OVCAR8 cells at 10 uM after 48 hrs by coulter counter method; settings: OVCAR-8, 48 h, read-out: GI; in short: as §1
NCI/ADR-RES = assay: Growth inhibition of human NCI/ADR-RES cells at 10 uM after 48 hrs by coulter counter method; settings: read-out: GI; in short: as §1
786-0 = assay: Growth inhibition of human 786-0 cells at 10 uM after 48 hrs by coulter counter method; settings: 786-0, 48 h, read-out: GI; in short: as §1
A498 = assay: Growth inhibition of human A498 cells at 10 uM after 48 hrs by coulter counter method; settings: A498, 48 h, read-out: GI; in short: as §1
ACHN = assay: Growth inhibition of human ACHN cells at 10 uM after 48 hrs by coulter counter method; settings: read-out: GI; in short: as §1
CAKI-1 = assay: Growth inhibition of human Caki1 cells at 10 uM after 48 hrs by coulter counter method; settings: CAKI-1, 48 h, read-out: GI; in short: as §1
SN12C = assay: Growth inhibition of human SN12C cells at 10 uM after 48 hrs by coulter counter method; settings: read-out: GI; in short: as §1
TK-10 = assay: Growth inhibition of human TK10 cells at 10 uM after 48 hrs by coulter counter method; settings: TK-10, 48 h, read-out: GI; in short: as §1
UO-31 = assay: Growth inhibition of human UO31 cells at 10 uM after 48 hrs by coulter counter method; settings: UO-31, 48 h, read-out: GI; in short: as §1
PC-3 = assay: Growth inhibition of human PC3 cells at 10 uM after 48 hrs by coulter counter method; settings: PC-3, 48 h, read-out: GI; in short: as §1
MCF7 = assay: Growth inhibition of human MCF7 cells at 10 uM after 48 hrs by coulter counter method; settings: MCF7, 48 h, read-out: GI; in short: as §1
BT-549 = assay: Growth inhibition of human BT549 cells at 10 uM after 48 hrs by coulter counter method; settings: BT-549, 48 h, read-out: GI; in short: as §1
T47D = assay: Growth inhibition of human T47D cells at 10 uM after 48 hrs by coulter counter method; settings: read-out: GI; in short: as §1
MDA-MB-468 = assay: Growth inhibition of human MDA-MB-468 cells at 10 uM after 48 hrs by coulter counter method; settings: MDA-MB-468, 48 h, read-out: GI; in short: as §1

## O=C1CN2N=C(c3ccccc3)OC2=N1
CCRF-CEM
  inhibition of growth at 10 µM: < 10%
HL-60(TB)
  inhibition of growth at 10 µM: < 10%
K562
  inhibition of growth at 10 µM: < 10%
MOLT-4
  inhibition of growth at 10 µM: < 10%
RPMI-8226
  inhibition of growth at 10 µM: < 10%
SR
  inhibition of growth at 10 µM: < 10%
A549
  inhibition of growth at 10 µM: < 10%
EKVX
  inhibition of growth at 10 µM: < 10%
NCI-H226
  inhibition of growth at 10 µM: < 10%
NCI-H23
  inhibition of growth at 10 µM: < 10%
NCI-H322M
  inhibition of growth at 10 µM: < 10%
NCI-H522
  inhibition of growth at 10 µM: < 10%
HCT-116
  inhibition of growth at 10 µM: < 10%
HCT-15
  inhibition of growth at 10 µM: < 10%
HT-29
  inhibition of growth at 10 µM: < 10%
KM12
  inhibition of growth at 10 µM: < 10%
SF-268
  inhibition of growth at 10 µM: < 10%
SF-295
  inhibition of growth at 10 µM: 14.7%
SNB-19
  inhibition of growth at 10 µM: < 10%
SNB-75
  inhibition of growth at 10 µM: < 10%
U-251
  inhibition of growth at 10 µM: < 10%
LOX IMVI
  inhibition of growth at 10 µM: < 10%
Malme-3M
  inhibition of growth at 10 µM: < 10%
M14
  inhibition of growth at 10 µM: < 10%
MDA-MB-435
  inhibition of growth at 10 µM: < 10%
SK-MEL-2
  inhibition of growth at 10 µM: < 10%
SK-MEL-28
  inhibition of growth at 10 µM: < 10%
SK-MEL-5
  inhibition of growth at 10 µM: < 10%
UACC-257
  inhibition of growth at 10 µM: < 10%
UACC-62
  inhibition of growth at 10 µM: < 10%
IGROV-1
  inhibition of growth at 10 µM: < 10%
OVCAR-8
  inhibition of growth at 10 µM: < 10%
NCI/ADR-RES
  inhibition of growth at 10 µM: < 10%
786-0
  inhibition of growth at 10 µM: < 10%
A498
  inhibition of growth at 10 µM: 10.9%
ACHN
  inhibition of growth at 10 µM: < 10%
CAKI-1
  inhibition of growth at 10 µM: 21.2%
SN12C
  inhibition of growth at 10 µM: < 10%
TK-10
  inhibition of growth at 10 µM: < 10%
UO-31
  inhibition of growth at 10 µM: 20.4%
PC-3
  inhibition of growth at 10 µM: < 10%
MCF7
  inhibition of growth at 10 µM: < 10%
BT-549
  inhibition of growth at 10 µM: < 10%
T47D
  inhibition of growth at 10 µM: < 10%
MDA-MB-468
  inhibition of growth at 10 µM: < 10%
